From ChEMBL document CHEMBL2086239, “Synthesis and biological evaluation of combretastatin-amidobenzothiazole conjugates as potential anticancer agents” (Eur J Med Chem, 2012)
Active and inactive are the calls of the source. No cut-off for these calls is given here.

Assays:
COLO 205 = assay: Cytotoxicity against human COLO205 cells after 48 hrs assessed as inhibition of cell growth at 10 uM after 48 hrs by SRB assay relative to control; assay type: functional; settings: COLO 205, 48 h, read-out: GI
Method in brief: (§1)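 SRB protein assay in DMEM with 10% FBS at 37 °C, 5% CO2, 100% relative humidity. Cells seeded in 96-well plates, incubated 24 h, then exposed to drug at 10 µM for 48 h and processed per standard protocol. Absorbance read at 560 nm; growth percentage calculated for test wells relative to control wells.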

THP-1 = assay: Cytotoxicity against human THP1 cells after 48 hrs assessed as inhibition of cell growth at 10 uM after 48 hrs by SRB assay relative to control; assay type: functional; settings: THP-1, 48 h, read-out: GI; method in brief: as §1
A549 = assay: Cytotoxicity against human A549 cells assessed as inhibition of cell growth at 10 uM after 48 hrs by SRB assay relative to control; assay type: functional; settings: for inhibition of growth at 10 µM: A549, 48 h, read-out: GI; method in brief: as §1
HEp-2 = assay: Cytotoxicity against human Hep2 cells after 48 hrs assessed as inhibition of cell growth at 10 uM after 48 hrs by SRB assay relative to control; assay type: functional; settings: for inhibition of growth at 10 µM: HEp-2, 48 h, read-out: GI; method in brief: as §1
IMR-32 = assay: Cytotoxicity against human IMR32 cells after 48 hrs assessed as inhibition of cell growth at 10 uM after 48 hrs by SRB assay relative to control; assay type: functional; settings: for inhibition of growth at 10 µM: IMR-32, 48 h, read-out: GI; method in brief: as §1
MCF7 [1] = assay: Cytotoxicity against human MCF7 cells after 48 hrs assessed as inhibition of cell growth at 10 uM after 48 hrs by SRB assay relative to control; assay type: functional; settings: MCF7, 48 h, read-out: GI; method in brief: as §1
MCF7 [2] = assay: Cell cycle arrest in human MCF7 cells assessed as accumulation at G1 phase at 4 uM after 24 hrs by FACS analysis (reference value: 58.33%); assay type: functional
MCF7 [3] = assay: Cell cycle arrest in human MCF7 cells assessed as accumulation at G2/M phase at 4 uM after 24 hrs by FACS analysis (reference value: 34.88%); assay type: functional
PC-3 = assay: Cytotoxicity against human PC3 cells after 48 hrs assessed as inhibition of cell growth at 10 uM after 48 hrs by SRB assay relative to control; assay type: functional; settings: PC-3, 48 h, read-out: GI; method in brief: as §1
MCF7 [4] = assay: Cell cycle arrest in human MCF7 cells assessed as accumulation at S phase at 4 uM after 24 hrs by FACS analysis (reference value: 6.79%); assay type: functional
MCF7 [5] = assay: Inhibition of microtubule organization in human MCF7 cells at 4 uM after 24 hrs by immunofluorescence analysis; assay type: cell-based
Method in brief: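 MCF-7 cells were grown in DMEM with 10% fetal calf serum and penicillin/streptomycin at 37 °C and 5% CO2. Cells on cover slips were treated for 24 h, then fixed in 4% paraformaldehyde for 20 min. They were permeabilised with 0.2% Triton X-100, held in methanol at 4 °C overnight and blocked with 1% BSA. Staining used anti-α-tubulin (1:100, 2 h RT), FITC secondary and a DAPI/PI mount, with confocal imaging.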

Row | Compound | inhibition of growth at 10 µM (COLO 205) | inhibition of growth at 10 µM (THP-1) | growth inhibition (GI) (A549) | growth inhibition (GI) (HEp-2) | inhibition of growth at 10 µM (IMR-32) | inhibition of growth at 10 µM (MCF7 [1]) | Activity (MCF7 [2]) | Activity (MCF7 [3]) | inhibition of growth at 10 µM (PC-3) | Activity (MCF7 [4]) | inhibition of growth at 10 µM (A549) | inhibition of growth at 10 µM (HEp-2) | growth inhibition (GI) (IMR-32) | inhibition (MCF7 [5])
1 | COc1ccc(/C=C\c2cc(OC)c(OC)c(OC)c2)cc1OCC(=O)Nc1nc2c(C)cccc2s1 | 24% | 19% | inactive | inactive | 34% | 29% | 68.06% | 28.48% | 24% | 3.46% | – | – | – | –
2 | COc1cccc2c1C(=O)c1c(O)c3c(c(O)c1C2=O)C[C@@](O)(C(=O)CO)C[C@@H]3O[C@H]1C[C@H](N)[C@H](O)[C@H](C)O1 [DOXORUBICIN] | 26% | 83% | – | – | 73% | 45% | – | – | 75% | – | 52% | 56% | – | –
3 | COc1ccc(/C=C\c2cc(OC)c(OC)c(OC)c2)cc1OCC(=O)Nc1nc2ccc([N+](=O)[O-])cc2s1 | 46% | 80% | – | inactive | 88% | 69% | – | – | 47% | – | 50% | – | – | –
4 | COc1ccc(/C=C\c2cc(OC)c(OC)c(OC)c2)cc1OCC(=O)Nc1nc2ccc(C)cc2s1 | 33% | 27% | – | – | – | 57% | 41.7% | 42.82% | 22% | 15.53% | 37% | 44% | inactive | –
5 | CCOc1ccc2nc(NC(=O)COc3cc(/C=C\c4cc(OC)c(OC)c(OC)c4)ccc3OC)sc2c1 | 45% | 37% | – | – | 54% | 35% | 48.43% | 37.67% | 37% | 13.91% | 27% | 49% | – | –
6 | COc1ccc(/C=C\c2cc(OC)c(OC)c(OC)c2)cc1OCC(=O)Nc1nc2cc(C)c(C)cc2s1 | 51% | 76% | – | – | 55% | 68% | 80.59% | 16.37% | 36% | 3.04% | 41% | 23% | – | –
7 | COC(=O)Nc1nc2cc(C(=O)c3cccs3)ccc2[nH]1 | – | – | – | – | – | – | – | – | – | – | – | – | – | Active
8 | COc1ccc(/C=C\c2cc(OC)c(OC)c(OC)c2)cc1OCC(=O)Nc1ccc2ncsc2c1 | 11% | 41% | inactive | – | 46% | 19% | – | – | 58% | – | – | 20% | – | –
9 | COc1ccc(/C=C\c2cc(OC)c(OC)c(OC)c2)cc1OCC(=O)Nc1nc2ccc(Cl)cc2s1 | 17% | 70% | inactive | – | 51% | 21% | – | – | 41% | – | – | 47% | – | –
